ChEMBL document CHEMBL1139975, “Cyclic benzamidines as orally efficacious NR2B-selective NMDA receptor antagonists” (Bioorg Med Chem Lett, 2007)

How the values were obtained:
[1] = target: T1, Glutamate receptor ionotropic, NMDA 2B (Homo sapiens, UniProt Q05586+Q13224); assay: Binding affinity to NMDA NR2B receptor
[2] = target: T1, Glutamate receptor ionotropic, NMDA 2B; assay: Antagonist activity at NMDA NR2B receptor assessed as calcium flux; format: functional
[3] = Cmax in rat at 2 mg/kg, iv and 10 mg/kg, po; format: ADME, organism-based; settings: in vivo
In short: (§1)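 Rats were dosed 2 mg/kg iv and 10 mg/kg po in separate arms. Plasma Cmax, plasma half-life, clearance and oral bioavailability were derived from these two dosings.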

[4] = Oral bioavailability in rat at 10 mg/kg; format: ADME, organism-based; settings: in vivo; in short: as §1
[5] = Half life in rat at 2 mg/kg, iv and 10 mg/kg, po; format: ADME, organism-based; settings: in vivo; in short: as §1
[6] = Clearance in rat at 2 mg/kg, iv and 10 mg/kg, po; format: ADME, organism-based; settings: in vivo; in short: as §1
Rattus norvegicus = assay: Reduction in hyperalgesic response in po dosed carrageenan-induced hyperalgesia rat model; format: functional
In short: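 Carrageenan was used to induce hyperalgesia in rats, and test compound was given orally. Behavioral responses to noxious stimuli were scored, and the hyperalgesic response was expressed as % reduction versus control. ED50 was derived from oral dosing.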

T1 sequence (Q13224 whole entry, one chain of several): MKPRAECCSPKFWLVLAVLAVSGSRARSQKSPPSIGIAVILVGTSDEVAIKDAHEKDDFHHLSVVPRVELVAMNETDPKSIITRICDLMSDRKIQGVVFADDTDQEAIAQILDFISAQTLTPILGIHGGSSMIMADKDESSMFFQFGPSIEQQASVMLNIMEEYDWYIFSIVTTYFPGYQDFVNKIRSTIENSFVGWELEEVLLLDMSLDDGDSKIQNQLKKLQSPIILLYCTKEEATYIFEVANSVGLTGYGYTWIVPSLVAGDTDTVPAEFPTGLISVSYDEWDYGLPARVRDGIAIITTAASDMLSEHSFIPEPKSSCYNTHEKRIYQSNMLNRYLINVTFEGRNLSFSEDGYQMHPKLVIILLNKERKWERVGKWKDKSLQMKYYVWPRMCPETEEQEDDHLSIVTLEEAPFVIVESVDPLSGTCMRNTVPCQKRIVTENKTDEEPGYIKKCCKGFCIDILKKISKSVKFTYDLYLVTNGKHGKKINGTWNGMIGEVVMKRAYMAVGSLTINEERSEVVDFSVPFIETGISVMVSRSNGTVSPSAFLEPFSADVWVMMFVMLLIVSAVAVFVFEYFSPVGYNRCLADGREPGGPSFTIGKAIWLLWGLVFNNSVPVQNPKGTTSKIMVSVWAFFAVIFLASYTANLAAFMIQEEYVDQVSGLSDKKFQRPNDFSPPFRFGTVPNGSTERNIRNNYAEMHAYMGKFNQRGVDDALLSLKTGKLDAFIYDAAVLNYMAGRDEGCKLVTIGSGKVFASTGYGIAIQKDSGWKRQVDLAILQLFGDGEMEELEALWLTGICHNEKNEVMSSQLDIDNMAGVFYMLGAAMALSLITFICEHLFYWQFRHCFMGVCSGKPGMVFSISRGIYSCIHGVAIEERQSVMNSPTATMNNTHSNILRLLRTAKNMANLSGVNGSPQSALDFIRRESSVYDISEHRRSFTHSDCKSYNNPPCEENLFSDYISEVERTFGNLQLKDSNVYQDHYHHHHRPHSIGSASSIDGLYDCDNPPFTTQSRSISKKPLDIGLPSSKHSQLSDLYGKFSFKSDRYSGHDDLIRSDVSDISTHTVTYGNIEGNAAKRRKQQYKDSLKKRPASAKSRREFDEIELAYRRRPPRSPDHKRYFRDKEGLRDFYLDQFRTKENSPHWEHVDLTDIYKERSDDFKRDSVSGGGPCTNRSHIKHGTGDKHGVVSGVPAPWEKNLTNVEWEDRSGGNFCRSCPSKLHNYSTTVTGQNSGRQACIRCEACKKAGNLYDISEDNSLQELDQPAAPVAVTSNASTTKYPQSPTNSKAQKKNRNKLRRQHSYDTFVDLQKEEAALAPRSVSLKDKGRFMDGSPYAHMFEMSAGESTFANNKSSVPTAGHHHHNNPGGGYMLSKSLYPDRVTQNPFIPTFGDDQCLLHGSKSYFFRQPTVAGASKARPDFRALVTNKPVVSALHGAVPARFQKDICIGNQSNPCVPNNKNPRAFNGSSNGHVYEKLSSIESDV

SMILES	Ki [1]	IC50 [2]	also measured
N=C1c2ccc(OC(F)(F)F)cc2CN1Cc1cccc2ccoc12	2.2 nM	12 nM	
Cc1cc(C)cc(CN2Cc3cc(OC(F)(F)F)ccc3C2=N)c1	2 nM	39 nM	
COc1ccccc1C1CN=C(c2ccc(OC(F)(F)F)c(Cl)c2)N1 (configuration not stated)	75 nM	108 nM	
FC(F)(F)Oc1ccc(C2=NCCCC(c3ccccc3)N2)cc1 (configuration not stated)	4200 nM		
N=C1c2ccc(OC(F)(F)F)cc2CN1Cc1cccc(Cl)c1	8 nM	49 nM	
FC(F)(F)Oc1ccc(C2=NC(c3cccc(Cl)c3)CN2)cc1 (configuration not stated)	296 nM	1980 nM	
OC1CN=C(c2ccc(OC(F)(F)F)cc2)NC1c1ccccc1 (configuration not stated)	7350 nM		
FC(F)(F)Oc1ccc(C2=NCC(c3ccccc3OC(F)(F)F)N2)cc1Cl (configuration not stated)	505 nM	3480 nM	
FC(F)(F)Oc1ccc(C2=NCC(c3ccccc3C(F)(F)F)N2)cc1Cl (configuration not stated)	353 nM	1270 nM	
COc1ccccc1CN1Cc2cc(OC(F)(F)F)ccc2C1=N	3.6 nM	5.9 nM	Cmax [3]: 215 nM; bioavailability [4]: 5%; half-life [5]: 2 h; clearance [6]: 66 mL/min/kg; ED50 (Rattus norvegicus): 20 mg/kg
FC(F)(F)Oc1ccc(C2=NC(c3cc(Cl)cc(Cl)c3)CN2)cc1Cl (configuration not stated)	223 nM	3670 nM	
FC(F)(F)Oc1ccc(C2=NC(c3cccc(Cl)c3)CN2)cc1Cl (configuration not stated)	66 nM	266 nM	
